Reference: ChEMBL document CHEMBL1765024, “Fluorescent cyclin-dependent kinase inhibitors block the proliferation of human breast cancer cells” (Bioorg Med Chem, 2011)
Active and inactive are the calls of the source. The calls are words filed in the database; no cut-off is given here.

Tests used:
Homo sapiens = species on record: Homo sapiens; assay: Binding affinity to human breast cancer tissue at 10 uM after 1 hr by two-photon confocal microscopic analysis; type: functional
How it was run: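 Breast cancer tissue sections were dewaxed and rehydrated, then given epitope retrieval for 20 min at 100 °C. They were blocked with goat serum, exposed to 10 µM compound or dansyl ethylenediamine control for 1 h at room temperature, washed and mounted. Dansyl fluorescence was imaged.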

MCF7 [1] = assay: Cell cycle arrest in human MCF7 cells assessed as accumulation at G2/M phase at 5 to 10 uM after 16 to 40 hrs using propidium iodide staining by flow cytometry; type: functional, cell-based
How it was run: (§1)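 Asynchronous cells were treated with 5 or 10 µM compound or DMSO for 24 h (also 16 and 40 h). They were trypsinized, washed in PBS and fixed/permeabilized in 70% ethanol. Staining was with RNase and propidium iodide for 30 min in the dark at room temperature, followed by flow cytometry. Phase percentages are given minus DMSO control; mean of triplicates.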

MDA-MB-231 [2] = assay: Drug uptake in human MDA-MB-231 cell cytoplasm at 10 uM after 1 hr using propidium iodide staining by two-photon confocal microscopy; type: ADME, cell-based; conditions: mda-mb-231, 1 h
How it was run: (§2)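 Cells (5 × 10^5) were treated with 10 µM compound for 1 h, PBS-washed and fixed in 4% formaldehyde. Nuclei were stained with propidium iodide for 5 min before mounting. Imaging used two-photon confocal microscopy, 63× oil, excitation 720 nm, emission 480–520 nm, with DIC for morphology.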

MDA-MB-231 [3] = assay: Cell cycle arrest in human MDA-MB-231 cells assessed as accumulation at G2/M phase treated at 10 uM for 24 hrs measured after drug washout following 48 hrs growth recovery using propidium iodide staining by flow cytometry; type: functional, cell-based
How it was run: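 Exponentially growing cells exposed 24 h, then held a further 48 h in compound-free medium. Cells trypsinized, pelleted, PBS-washed, permeabilized in 70% ethanol, stained 30 min in the dark at room temperature with PI plus RNase, and analysed by flow cytometry. Phase percentages given after subtracting untreated control. Mean of triplicate experiments.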

MDA-MB-231 [4] = assay: Induction of apoptosis in human MDA-MB-231 cells assessed as aberrant gross morphological changes at 10 uM after 48 hrs using propidium iodide staining by confocal microscopic analysis; type: functional, cell-based
MDA-MB-231 [5] = assay: Induction of apoptosis in human MDA-MB-231 cells assessed as increase in Bax protein level at 10 uM after 48 hrs by Western blotting; type: functional, cell-based
How it was run: (§3)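 MDA-MB-231 cells were treated with vehicle or 10 µM compound for 48 h (and 72 h). Lysates were cleared and protein measured by BCA. Equal protein was run on 10% SDS–PAGE and transferred to PVDF, blocked in 5% milk overnight, and probed 2 h with anti-Bcl-2, Bax or PARP. HRP secondary was applied for 1 h, with ECL detection.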

MDA-MB-231 [6] = assay: Induction of apoptosis in human MDA-MB-231 cells assessed as reduction of cdc2 phosphorylation at T161 catalytic site at 10 uM by Western blot analysis; type: functional, cell-based; conditions: TDE = time-dependent effect
How it was run: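 MDA-MB-231 cells were treated with 10 µM compound for 1, 3, 6, 12 and 24 h and lysed. Equal protein was resolved by 10% SDS–PAGE and immunoblotted for phospho-cdc2 (T161, Y15), cdc2 and cyclin B, with actin as loading standard and ECL detection.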

MCF7 [7] = assay: Cell cycle arrest in human MCF7 cells assessed as accumulation at sub G1 phase at 5 to 10 uM after 24 hrs using propidium iodide staining by flow cytometry; type: functional, cell-based; how it was run: as §1
MCF7 [8] = assay: Antiproliferative activity against human MCF7 cells expressing estrogen receptor after 48 hrs by WST-1 assay; type: functional, cell-based; conditions: MCF7, 48 h
How it was run: (§4)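 Cells seeded at 3000/well in DMEM with 10% FBS and left 24 h. Compounds in DMSO were serially diluted in medium (1–100 µM) and added in triplicate. WST-1 was read 48 h after addition: 2–3 h incubation, absorbance at 450 nm with 630 nm reference. IC50 interpolated from log concentration versus fraction surviving; mean (SEM) of triplicate experiments.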

MDA-MB-231 [9] = assay: Induction of apoptosis in human MDA-MB-231 cells assessed as decrease in Bcl2 protein level at 10 uM after 48 hrs by Western blotting; type: functional, cell-based; how it was run: as §3
MCF7 [10] = assay: Induction of apoptosis in human MCF7 cells assessed as early apoptotic cells at 10 uM after 24 hrs using annexinV-propidium iodide staining by flow cytometry (reference value: 4.24%); type: functional
MCF7 [11] = assay: Drug uptake in human MCF7 cell cytoplasm at 10 uM after 3 to 24 hrs using propidium iodide staining by two-photon confocal microscopy; type: ADME, cell-based; conditions: mcf7, 10 µM
MCF7 [12] = assay: Induction of apoptosis in human MCF7 cells assessed as aberrant gross morphological changes at 10 uM after 48 hrs using propidium iodide staining by confocal microscopic analysis; type: functional, cell-based
[13] = target: Cyclin-dependent kinase 5/CDK5 activator 1 (Homo sapiens) (UniProt Q00535+Q15078); conditions: at 0.1 µM
Sequence of Cyclin-dependent kinase 5/CDK5 activator 1 (Homo sapiens) (Q00535 whole entry): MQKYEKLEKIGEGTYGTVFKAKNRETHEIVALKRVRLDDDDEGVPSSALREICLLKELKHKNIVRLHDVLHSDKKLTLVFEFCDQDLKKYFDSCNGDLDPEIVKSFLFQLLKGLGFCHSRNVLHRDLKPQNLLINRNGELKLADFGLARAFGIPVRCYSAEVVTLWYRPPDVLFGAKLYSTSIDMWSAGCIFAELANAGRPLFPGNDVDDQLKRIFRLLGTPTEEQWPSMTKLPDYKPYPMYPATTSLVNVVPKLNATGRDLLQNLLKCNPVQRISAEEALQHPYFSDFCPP
Sequence of Cyclin-dependent kinase 5/CDK5 activator 1 (Homo sapiens) (Q15078 99-307 partner limits assumed): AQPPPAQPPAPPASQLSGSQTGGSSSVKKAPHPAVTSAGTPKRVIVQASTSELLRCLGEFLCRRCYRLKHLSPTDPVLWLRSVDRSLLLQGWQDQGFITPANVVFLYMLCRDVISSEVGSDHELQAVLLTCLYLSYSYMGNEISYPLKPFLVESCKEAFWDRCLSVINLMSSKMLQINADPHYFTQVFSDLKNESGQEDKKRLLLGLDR

MCF7 [14] = assay: Induction of apoptosis in human MCF7 cells assessed as decrease in cell number at 10 uM after 48 hrs using propidium iodide staining by confocal microscopic analysis; type: functional, cell-based
[15] = target: CDK9/cyclin T1 (Homo sapiens) (UniProt O60563+P50750); assay: Inhibition of at human CDK9/cyclin T1 at 0.1 uM after 40 mins relative to control; type: protein-complex assay
How it was run: (§5)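 Radiometric screen at 100 nM compound against purified human CDK/cyclin (5–10 mU). Incubation 40 min at room temperature, stopped with phosphoric acid. Read by filtermat scintillation. Activity expressed as % of control, N = 2.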

MDA-MB-231 [16] = assay: Antiproliferative activity against estrogen receptor-deficient human MDA-MB-231 cells after 48 hrs by WST-1 assay; type: functional, cell-based; conditions: MDA-MB-231, 48 h; how it was run: as §4
[17] = target: CDK3/cyclin E (Homo sapiens) (UniProt P24864+O96020+Q00526); assay: Inhibition of human CDK3/cyclin E at 0.1 uM after 40 mins relative to control; type: protein-complex assay; how it was run: as §5
Sequence of CDK3/cyclin E (Homo sapiens) (O96020 whole entry, looked up): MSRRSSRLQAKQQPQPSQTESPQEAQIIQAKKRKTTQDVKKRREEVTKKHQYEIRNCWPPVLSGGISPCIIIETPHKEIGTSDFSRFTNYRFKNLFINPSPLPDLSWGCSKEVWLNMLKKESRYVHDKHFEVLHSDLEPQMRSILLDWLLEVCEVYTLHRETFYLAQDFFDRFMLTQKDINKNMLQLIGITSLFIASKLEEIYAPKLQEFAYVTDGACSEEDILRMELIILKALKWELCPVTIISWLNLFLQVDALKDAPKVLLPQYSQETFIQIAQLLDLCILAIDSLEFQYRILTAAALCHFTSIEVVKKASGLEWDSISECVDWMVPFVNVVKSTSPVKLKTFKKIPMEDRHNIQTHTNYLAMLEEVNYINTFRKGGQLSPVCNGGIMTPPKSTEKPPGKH
Sequence of CDK3/cyclin E (Homo sapiens) (P24864 whole entry, looked up): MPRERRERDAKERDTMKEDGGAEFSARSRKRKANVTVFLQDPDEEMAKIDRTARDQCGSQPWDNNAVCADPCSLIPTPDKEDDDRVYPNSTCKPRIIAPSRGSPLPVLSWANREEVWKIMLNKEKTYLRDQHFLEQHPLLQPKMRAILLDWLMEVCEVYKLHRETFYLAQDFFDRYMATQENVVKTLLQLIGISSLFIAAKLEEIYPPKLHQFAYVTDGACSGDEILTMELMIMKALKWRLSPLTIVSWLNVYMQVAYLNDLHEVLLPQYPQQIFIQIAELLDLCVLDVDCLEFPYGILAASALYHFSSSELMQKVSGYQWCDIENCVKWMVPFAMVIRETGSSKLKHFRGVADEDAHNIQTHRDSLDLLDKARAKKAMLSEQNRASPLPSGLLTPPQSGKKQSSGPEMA
Sequence of CDK3/cyclin E (Homo sapiens) (Q00526 whole entry, looked up): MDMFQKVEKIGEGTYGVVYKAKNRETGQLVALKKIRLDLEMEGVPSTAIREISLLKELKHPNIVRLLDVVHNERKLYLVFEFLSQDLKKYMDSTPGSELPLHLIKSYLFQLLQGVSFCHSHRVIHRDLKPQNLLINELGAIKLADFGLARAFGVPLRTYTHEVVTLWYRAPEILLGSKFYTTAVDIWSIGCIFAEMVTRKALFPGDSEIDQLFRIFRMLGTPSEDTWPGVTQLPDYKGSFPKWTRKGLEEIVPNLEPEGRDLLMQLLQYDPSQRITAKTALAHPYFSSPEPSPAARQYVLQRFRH

[18] = target: Cyclin-dependent kinase 1/cyclin B1 (Homo sapiens) (UniProt P06493+P14635); conditions: at 0.1 µM
Sequence of Cyclin-dependent kinase 1/cyclin B1 (Homo sapiens) (P06493 whole entry, looked up): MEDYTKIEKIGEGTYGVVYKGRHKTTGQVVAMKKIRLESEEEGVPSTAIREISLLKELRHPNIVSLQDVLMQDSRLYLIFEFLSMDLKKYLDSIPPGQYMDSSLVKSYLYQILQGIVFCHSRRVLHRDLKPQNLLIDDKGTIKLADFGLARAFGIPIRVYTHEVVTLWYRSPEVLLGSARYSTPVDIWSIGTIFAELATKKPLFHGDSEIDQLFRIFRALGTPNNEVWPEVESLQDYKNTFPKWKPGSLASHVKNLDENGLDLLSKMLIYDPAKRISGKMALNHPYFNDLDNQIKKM
Sequence of Cyclin-dependent kinase 1/cyclin B1 (Homo sapiens) (P14635 whole entry, looked up): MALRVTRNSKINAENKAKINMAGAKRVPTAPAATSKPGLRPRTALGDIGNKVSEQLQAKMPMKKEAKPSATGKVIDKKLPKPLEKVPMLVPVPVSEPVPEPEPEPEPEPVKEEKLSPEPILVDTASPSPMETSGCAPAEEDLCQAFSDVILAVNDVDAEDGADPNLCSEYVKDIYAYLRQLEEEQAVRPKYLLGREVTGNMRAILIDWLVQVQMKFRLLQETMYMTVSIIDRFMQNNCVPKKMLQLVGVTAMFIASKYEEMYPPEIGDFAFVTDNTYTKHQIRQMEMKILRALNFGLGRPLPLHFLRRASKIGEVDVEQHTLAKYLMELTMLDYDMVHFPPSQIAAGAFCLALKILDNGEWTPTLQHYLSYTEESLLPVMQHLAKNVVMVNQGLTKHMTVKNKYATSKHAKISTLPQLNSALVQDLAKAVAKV

MCF7 [19] = assay: Drug uptake in human MCF7 cell cytoplasm at 10 uM after 1 hr using propidium iodide staining by two-photon confocal microscopy; type: ADME, cell-based; conditions: mcf7, 1 h; how it was run: as §2
[20] = target: Cyclin-dependent kinase 7/ cyclin H (Homo sapiens) (UniProt P51946+P50613); assay: Inhibition of human CDK7/cyclinH/MAT1 at 0.1 uM after 40 mins relative to control; type: protein-complex assay; how it was run: as §5
MDA-MB-231 [21] = assay: Cell cycle arrest in human MDA-MB-231 cells assessed as accumulation at G2/M phase at 5 to 10 uM after 16 to 40 hrs using propidium iodide staining by flow cytometry; type: functional, cell-based; how it was run: as §1
MCF7 [22] = assay: Ratio of IC50 for human CL 10.3 cells expressing p-glycoprotein to IC50 for human MCF7 cells; type: functional
How it was run: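 MCF-7 and its P-glycoprotein-overexpressing MDR subline CL 10.3 were grown in DMEM with 10% heat-inactivated FBS. Compounds in DMSO were serially diluted in medium and given to cells for 72 h. Read-out was WST-1 reduction (450 nm, 630 nm reference). IC50 interpolated from log concentration versus fraction surviving; mean (SEM) of triplicates. Ratio is CL 10.3 IC50 over MCF-7 IC50.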

MCF7 [23] = assay: Induction of apoptosis in human MCF7 cells assessed as late apoptotic cells at 10 uM after 24 hrs using annexinV-propidium iodide staining by flow cytometry (reference value: 13.35%); type: functional

Activity (Homo sapiens): Active | Activity (MDA-MB-231 [2]): Active | IC50 (MCF7 [8]): 10 µM | Activity (MCF7 [11]): Active | inhibition [13]: 66% | inhibition [15]: 67% | IC50 (MDA-MB-231 [16]): 4.06 µM | inhibition [17]: 65% | inhibition [18]: 35% | Activity (MCF7 [19]): Active | inhibition [20]: 69%
Compound: CC(C)[C@H](CO)Nc1nc(Nc2ccc(C(=O)NCCNS(=O)(=O)c3cccc4c(N(C)C)cccc34)c(Cl)c2)c2ncn(C(C)C)c2n1
Activity (MCF7 [1]): Active | Activity (MDA-MB-231 [3]): Active | Activity (MDA-MB-231 [4]): Active | Activity (MDA-MB-231 [5]): Active | inhibition (MDA-MB-231 [6]): tde | Activity (MCF7 [7]): Active | Activity (MDA-MB-231 [9]): Active | Activity (MCF7 [10]): 10.53% | Activity (MCF7 [12]): Active | Activity (MCF7 [14]): Active | Activity (MDA-MB-231 [21]): Active | Ratio IC50 (MCF7 [22]): 9.8 | Activity (MCF7 [23]): 23.47%
